Calls of active or inactive are those of the source.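 Rule for the calls: active = GFP response vs DMSO above 150% with enough events counted; inconclusive = fewer than 70 events counted for a yeast strain; inactive = the rest.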

The test can be described thus: yeast TOR reporter LAP4-GFP retest – cell-based, third cherry pick, flow cytometry, confirmation (AID 504338).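 Note: ratio to plate DMSO wells so 100% equals DMSO level rather than 0%.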 Particulars: S. cerevisiae LAP4-GFP strain, 3 h, at 10 µM, hits give high values. In a few lines:
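material = yeast LAP4-GFP strain | medium = synthetic complete growth medium for yeast | doses = 10 µM, one concentration | schedule = compound exposure for 3 h at 30 °C | signal = flow cytometric GFP fluorescence | read-out basis = percent of mean DMSO-control median fluorescence | control set = rapamycin 400 ng/mL as positive control, DMSO wells as reference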
As for `NC(=O)COc1cccc2cccnc12`, the GFP response vs DMSO was 103% (inactive).

Consider `C[n+]1cccc2c(Br)ccc([O-])c21`, for which the GFP response vs DMSO was 104% (inactive).

Turning to `COCCCNc1nc(N)c([N+](=O)[O-])c(Nc2ccccc2OC)n1`, the GFP response vs DMSO is 106% (inactive).

Turning to `CS(=O)(=O)c1nc(-c2ccc(F)cc2)cc(C(F)(F)F)n1`, the GFP response vs DMSO was 144% (inactive).

Regarding `CS(=O)(=O)Oc1ccc(Br)c2cccnc12`, the GFP response vs DMSO is 104% (inactive).

Take `CCCOCc1ccc(O)c2ncccc12`: the GFP response vs DMSO is 104% (inactive).

Turning to `Cc1ccc(Nc2cc(=O)[nH]c(=O)[nH]2)cc1Cl`, the GFP response vs DMSO was 103% (inactive).

On to `Cc1ccc(Nc2nc(N)[nH]c(=O)c2N=O)cc1`, for which the GFP response vs DMSO is 104% (inactive).

Regarding `CCC(C)Nc1nc(N)c([N+](=O)[O-])c(Nc2cc(OC)ccc2OC)n1` (stereo unspecified), the GFP response vs DMSO is 101% (inactive).

As for `COC(=O)c1cc(=O)c2cccc(OC)c2[nH]1`, the GFP response vs DMSO was 101% (inactive).

Consider `CCc1c(C)nc2c(OC)cccc2c1Cl`, for which the GFP response vs DMSO was 104% (inactive).

Take `Cc1cccc(C)c1Nc1ncnc(N)c1[N+](=O)[O-]`: the GFP response vs DMSO is 101% (inactive).

For the compound `CCN(CC)C(=O)Oc1cc(=O)n(C)c2ccccc12`, the GFP response vs DMSO is 101% (inactive).

For the compound `O=C(O)c1ccc(C=NNC(=O)c2cccc3ccccc23)cc1`, the GFP response vs DMSO was 104% (inactive).

Turning to `Cc1nc2c(O)cccc2cc1CO`, the GFP response vs DMSO was 101% (inactive).

For the compound `Cc1nc(Nc2ccc(Cl)cc2)c(C#N)c(=O)[nH]1`, the GFP response vs DMSO was 107% (inactive).

Turning to `COCCCNc1nc(N)c([N+](=O)[O-])c(Nc2cc(OC)ccc2OC)n1`, the GFP response vs DMSO was 103% (inactive).

Regarding `O=C(O)CCCCCNc1ncnc2ccc(Br)cc12`, the GFP response vs DMSO was 104% (inactive).

`CCN(CC)c1ncnc2ccc(Br)cc12`: the GFP response vs DMSO was 101% (inactive).

For `Cn1c(=O)c2c(n3cnnc13)-c1ccccc1CC21CCCC1`, the GFP response vs DMSO is 101% (inactive).

Turning to `COc1ccc(NC(=O)ON=C2c3ccccc3-c3ccccc32)cc1`, the GFP response vs DMSO was 104% (inactive).
